29 compounds from ChEMBL document CHEMBL1629533, “Identification of the spiro(oxindole-3,3'-thiazolidine)-based derivatives as potential p53 activity modulators” (J Med Chem, 2010) can be followed below.

Assay [1] relates to HEK293. Kind of assay: Cytotoxicity against transformed human HEK293 cells after 24 to 48 hrs by MTT assay. In kind it is functional, cell-based.
The test system of assay [2] is M14. Kind of assay: Cytotoxicity against human M14 cells after 24 to 48 hrs by MTT assay. Format: functional, cell-based.
For assay [3], the system named is U-937. Kind of assay: Cytotoxicity against human U937 cells after 24 to 48 hrs by MTT assay. In kind it is functional, cell-based.
In assay [4] the test system is M14. Kind of assay: Induction of cell morphology impairment in human M14 cells at cytotoxic IC50 concentration by phase contrast microscopy. Format: functional, cell-based. A digest of the protocol: (§1)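 Logarithmically growing M14 cells plated at 10⁵ cells/mL, with compound added after 24 h and vehicle controls alongside. Followed by inverted phase-contrast time-lapse microscopy at 37 °C under 5% CO₂, images taken hourly for up to 72 h. Rounding, blebbing and detachment scored at 10, 24 and 48 h.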

Assay [5] has as its system M14. The experiment in a line: Induction of cell morphology impairment in human M14 cells assessed as emergence of round and damaged cells at cytotoxic IC50 concentration after 10 hrs by phase contrast microscopy. Format: functional, cell-based. The gist of the method: as §1
Assay [6] deals with M14. Kind of assay: Induction of apoptosis in human M14 cells assessed as caspase-3 activation at 0.1 to 0.3 uM after 16 hrs by Western blot. Format: functional, cell-based. The gist of the method:
(§2)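 M14 cells (1 × 10⁶ per flask) exposed 16 and 24 h, then lysed in ice-cold Triton lysis buffer with protease inhibitors. Equal protein run on 8-12% SDS-PAGE and blotted to nitrocellulose. Probed overnight at 4 °C for cleaved active caspase-3 subunits or PARP cleavage (85 kDa fragment), with HRP secondary and ECL read-out. Tubulin reprobe.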

Assay [7] relates to M14. The experiment in a line: Induction of apoptosis in human M14 cells assessed as PARP cleavage at 0.1 to 0.3 uM after 16 hrs by Western blot. In kind it is functional, cell-based. A digest of the protocol:
as §2

Assay [8] has as its system M14. Kind of assay: Effect on cell cycle progression in human M14 cells at 0.3 uM after 24 hrs by flow cytometry. In kind it is functional, cell-based. The gist of the method:
(§3)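 M14 cells at 2,5 × 10⁵ cells/mL in 12-well plates, treated 24 h (vehicle controls run alongside). Cells were trypsinised, washed in PBS and stained with propidium iodide in 0.1% sodium citrate/0.1% Triton X-100 at 4 °C for 30 min in the dark. FACScan analysis gave the percentage of cells in G0/G1, S and G2/M. Hypodiploid nuclei were scored as apoptotic.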

Assay [9] deals with M14. The experiment in a line: Effect on cell cycle progression in human M14 cells at 1 uM after 24 hrs by flow cytometry. Format: functional, cell-based. The gist of the method: as §3
Assay [10] deals with M14. The experiment in a line: Increase in p53 expression in human M14 cells at 0.3 uM after 24 to 48 hrs by Western blot. Format: functional, cell-based. A digest of the protocol: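 M14 cells (1 × 10⁶ per flask) treated 24 and 48 h alongside untreated controls. Lysed in ice-cold Tris/NaCl/EDTA/1% Triton buffer with protease inhibitors. Equal protein run on 8-12% SDS-PAGE and blotted to nitrocellulose. Blocked in milk/Tween-TBS, anti-p53 overnight at 4 °C, HRP secondary, ECL detection. Cytoplasmic p53 read, with tubulin as reprobe.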

In assay [11] the test system is M14. Kind of assay: Induction of cell morphology impairment in human M14 cells assessed as cell detachment at cytotoxic IC50 concentration after 48 hrs by phase contrast microscopy.
Assay [12] deals with M14. The experiment in a line: Induction of apoptosis in human M14 cells assessed as caspase-3 activation at supra cytotoxic IC50 concentration after 16 to 24 hrs by Western blot. Format: functional, cell-based.
Assay [13] deals with M14. The experiment in a line: Induction of apoptosis in human M14 cells at 1 to 5 uM after 24 hrs. In kind it is functional, cell-based.
The subject of assay [14] is M14. The experiment in a line: Cell cycle arrest in human M14 cells assessed as accumulation at G2/M phase at 3 uM after 24 hrs by flow cytometry. In kind it is functional, cell-based. A digest of the protocol: (§4)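 Trypsinized, washed in PBS, stained in the dark at 4 °C for 30 min with 0.1% sodium citrate, 0.1% Triton X-100 and propidium iodide. Analyzed by FACScan flow cytometry. Phase distribution (G0/G1, S, G2/M) given as percentage of cells.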

For assay [15], the system named is M14. Kind of assay: Cell cycle arrest in human M14 cells assessed as accumulation at G2 phase at 3 uM after 24 hrs by flow cytometry. Format: functional. The gist of the method: as §4
Assay [16] deals with M14. The experiment in a line: Cell cycle arrest in human M14 cells assessed as decrease in G0/G1 phase accumulation at 3 uM after 24 hrs by flow cytometry. Format: functional. Set-up: scale not given: the % may be the effect or the level left. A digest of the protocol:
as §4

The test system of assay [17] is M14. Kind of assay: Increase in p53 expression in human M14 cells at 3 uM after 24 to 48 hrs by Western blot. Format: functional, cell-based. The gist of the method:
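M14 cells (1 × 10⁶ per flask), treated for 24 and 48 h. Lysed in ice-cold 50 mM Tris, 150 mM NaCl, 10 mM EDTA, 1% Triton with protease inhibitors. Equal protein run on 8-12% SDS-PAGE and blotted to nitrocellulose. Cytoplasmic p53 probed overnight at 4 °C, detected by HRP secondary and ECL, with tubulin as loading reprobe.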

Activity calls are given as the source filed them. The calls are words filed in the database; no cut-off is given here.

Turning to `CC1(C)CCC(N2C(=O)[C@@H]3CS[C@]4(C(=O)Nc5ccc(Br)cc54)N3C2=O)CC1`, the IC50 in assay [1], in assay [2] and in [3] was above 40 µM throughout.
For `O=C1[C@@H]2CS[C@]3(C(=O)Nc4ccccc43)N2C(=O)N1Cc1ccc(Cl)cc1`, the IC50 in assay [1] was found to be 0.44 µM; in assay [2], 0.53 µM; in [3], 0.87 µM. For the same compound, the outcome in [4], in [5], in assay [6], in [7], in assay [10] and in assay [11] was Active. For the same compound, the outcome in assay [8] and in assay [9] was inactive.
For the compound `Cc1ccc(CN2C(=O)[C@@H]3CS[C@]4(C(=O)Nc5ccc(Br)cc54)N3C2=O)cc1`, the results for the IC50 in assay [1], in assay [2] and in assay [3] were 7.61 µM, 10.2 µM and 6.23 µM, respectively.
Take `O=C1[C@@H]2CS[C@]3(C(=O)Nc4ccccc43)N2C(=O)N1Cc1ccccc1`: the IC50 in assay [1] came to 4.8 µM; in [2] it was 10.6 µM; in assay [3], 3.9 µM.
In the same order, the values of `Cc1ccc2c(c1)[C@@]1(SC[C@H]3C(=O)N(C4CCC(C)(C)CC4)C(=O)N31)C(=O)N2` are 16 µM, 19.1 µM and 12.5 µM.
For `Cc1ccc(CN2C(=O)[C@@H]3CS[C@]4(C(=O)N(C)c5ccccc54)N3C2=O)cc1` the same measures were 10.7 µM, 31.8 µM and 16.8 µM.
For `COc1cccc2c1C(=O)c1c(O)c3c(c(O)c1C2=O)C[C@@](O)(C(=O)CO)C[C@@H]3O[C@H]1C[C@H](N)[C@H](O)[C@H](C)O1` [DOXORUBICIN] the same measures were 0.9 µM, 1 µM and 0.8 µM.
On to `CN1C(=O)[C@]2(SC[C@H]3C(=O)N(Cc4ccccc4)C(=O)N32)c2ccccc21`, for which the IC50 in assay [1] stood at 3.98 µM; in assay [2] it was 6.37 µM; in [3], 2.89 µM.
For `O=C1[C@@H]2CS[C@]3(C(=O)N(C(=O)c4ccc(Cl)cc4)c4ccccc43)N2C(=O)N1Cc1ccc(Cl)cc1` the same measures were 5.01 µM, 3.37 µM and 2.61 µM.
With `COc1cc(CN2C(=O)[C@@H]3CS[C@]4(C(=O)Nc5ccc(C)cc54)N3C2=O)cc(OC)c1OC`, the IC50 in assay [1] stood at 2.04 µM; in [2] it was 2.4 µM; in assay [3], 2.06 µM. Also, the outcome in [4], in assay [5], in [14] and in assay [11] was Active. For the same compound, the outcome in [12] and in assay [13] was inactive. The Activity came out at 47% in [15] and 20% in [16].
For the compound `COc1cc(CN2C(=O)[C@@H]3CS[C@]4(C(=O)N(C(=O)c5ccccc5)c5ccc(C)cc54)N3C2=O)cc(OC)c1OC`, the IC50 in assay [1] amounted to 4.22 µM; in assay [2], 7.84 µM; in [3] it was 4.31 µM.
Consider `Cc1ccc2c(c1)[C@@]1(SC[C@H]3C(=O)N(Cc4ccc(Cl)cc4)C(=O)N31)C(=O)N2`, for which the IC50 in assay [1] was 3.88 µM; in assay [2] it was 6.65 µM; in assay [3], 3.31 µM. In addition, the outcome in assay [17] was Active.
Consider `COc1cc(CN2C(=O)[C@@H]3CS[C@]4(C(=O)Nc5ccc(Br)cc54)N3C2=O)cc(OC)c1OC`, for which the IC50 was 9.31 µM in assay [1], 11 µM in assay [2] and 5.02 µM in [3].
For `COc1cc(CN2C(=O)[C@@H]3CS[C@]4(C(=O)N(C(=O)c5ccc(C)cc5)c5ccc(C)cc54)N3C2=O)cc(OC)c1OC` the same measures were 3.81 µM, 5.95 µM and 2.42 µM.
For `COc1cc(CN2C(=O)[C@@H]3CS[C@]4(C(=O)N(C(=O)c5ccc(Cl)cc5)c5ccc(C)cc54)N3C2=O)cc(OC)c1OC` the same measures were 4.71 µM, 8.14 µM and 3.11 µM.
In the same order, the values of `O=C1[C@@H]2CS[C@]3(C(=O)Nc4ccc(Br)cc43)N2C(=O)N1Cc1ccccc1` are 8.48 µM, 12 µM and 7.58 µM.
Consider `Cc1ccc(CN2C(=O)[C@@H]3CS[C@]4(C(=O)Nc5ccccc54)N3C2=O)cc1`, for which the IC50 worked out at 4.53 µM in assay [1], 13.3 µM in assay [2] and 5.91 µM in [3].
In the same order, the values of `Cc1ccc(C(=O)N2C(=O)[C@]3(SC[C@H]4C(=O)N(Cc5ccc(Cl)cc5)C(=O)N43)c3ccccc32)cc1` are 2.5 µM, 2.08 µM and 2.01 µM.
In the same order, the values of `CN1C(=O)[C@]2(SC[C@H]3C(=O)N(C4CCC(C)(C)CC4)C(=O)N32)c2ccccc21` are above 40 µM, above 40 µM and above 40 µM.
For `CC1(C)CCC(N2C(=O)[C@@H]3CS[C@]4(C(=O)Nc5ccccc54)N3C2=O)CC1` the same measures were 4.22 µM, 7.07 µM and 2.61 µM.
In the case of `COc1cc(CN2C(=O)[C@@H]3CS[C@]4(C(=O)Nc5ccccc54)N3C2=O)cc(OC)c1OC`, the IC50 in assay [1] came to 3.8 µM; in assay [2] it was 4.73 µM; in assay [3], 2.51 µM.
Consider `Cc1ccc(CN2C(=O)[C@@H]3CS[C@]4(C(=O)Nc5ccc(C)cc54)N3C2=O)cc1`, for which the concentration for half-maximal inhibition (IC50) in [1] turned out to be 3.01 µM; in [2], 3.39 µM; in assay [3], 2.77 µM.
In the case of `CCCC(=O)N1C(=O)[C@]2(SC[C@H]3C(=O)N(Cc4cc(OC)c(OC)c(OC)c4)C(=O)N32)c2cc(C)ccc21`, the IC50 is 4.42 µM in assay [1], 7.4 µM in assay [2] and 4.1 µM in [3].
In the same order, the values of `CCCC(=O)N1C(=O)[C@]2(SC[C@H]3C(=O)N(Cc4ccc(Cl)cc4)C(=O)N32)c2ccccc21` are 2.01 µM, 2.04 µM and 2.1 µM.
For `COc1cc(CN2C(=O)[C@@H]3CS[C@]4(C(=O)N(C)c5ccccc54)N3C2=O)cc(OC)c1OC` the same measures were 6.01 µM, 7.66 µM and 5.7 µM.
With `O=C1[C@@H]2CS[C@]3(C(=O)Nc4ccc(Br)cc43)N2C(=O)N1Cc1ccc(Cl)cc1`, the results for the IC50 in assay [1], in [2] and in assay [3] were 7.13 µM, 7.06 µM and 5.01 µM, respectively.
In the same order, the values of `CN1C(=O)[C@]2(SC[C@H]3C(=O)N(Cc4ccc(Cl)cc4)C(=O)N32)c2ccccc21` are 2.11 µM, 2.47 µM and 2.91 µM.
For `O=C1[C@@H]2CS[C@]3(C(=O)N(C(=O)c4ccccc4)c4ccccc43)N2C(=O)N1Cc1ccc(Cl)cc1` the same measures were 3.5 µM, 3.25 µM and 3.12 µM.
In the same order, the values of `Cc1ccc2c(c1)[C@@]1(SC[C@H]3C(=O)N(Cc4ccccc4)C(=O)N31)C(=O)N2` are 3.3 µM, 3.88 µM and 2.09 µM.
